Assay results taken from ChEMBL document CHEMBL4196140, “Spiro-Phthalides and Isocoumarins Isolated from the Marine-Sponge-Derived Fungus Setosphaeria sp. SCSIO41009” (J Nat Prod, 2018).
Converted amounts (≈) assume the structure as drawn. The source made the active and inactive calls. No cut-off for these calls is given here.

Tests used:
[1] = Antioxidant activity assessed as DPPH radical scavenging activity incubated for 30 mins in dark condition; format: functional
Method in brief: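 Test samples in DMSO were mixed 1:9 with freshly made 0.2 mM DPPH in EtOH (DPPH stock level), giving final compound levels of 50, 25, 12.5, 6.25 and 3.125 μg/mL, in triplicate, with ascorbic acid as positive control. After 30 min in the dark, the fall in absorbance at 517 nm was read. Blank: EtOH instead of DPPH. Control: DMSO instead of sample. % scavenging = [1 − (sample − blank)/control] × 100. IC50 is the concentration scavenging 50% of radicals.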

[2] = target: T1, Phosphotyrosine protein phosphatase (Mycobacterium tuberculosis) (UniProt A0A045ISB3); assay: Inhibition of Mycobacterium PTPB at 50 uM using p-nitrophenyl phosphate as substrate incubated for 10 mins followed by substrate addition and measured for 5 mins by spectrophotometric method
T1 sequence (whole entry): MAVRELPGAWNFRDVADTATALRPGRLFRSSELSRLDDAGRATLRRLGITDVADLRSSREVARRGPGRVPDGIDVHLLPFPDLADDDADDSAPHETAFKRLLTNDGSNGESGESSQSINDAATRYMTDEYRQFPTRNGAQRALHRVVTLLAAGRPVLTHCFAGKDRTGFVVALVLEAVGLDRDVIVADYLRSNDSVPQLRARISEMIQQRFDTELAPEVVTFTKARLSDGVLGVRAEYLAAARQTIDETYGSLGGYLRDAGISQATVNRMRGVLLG

Influenza A virus = assay: Antiviral activity against Influenza A virus H1N1 A/FM-1/1/47 infected in MDCK cells assessed as inhibition of virus-induced cytopathic effect after 48 hrs by MTT assay; format: functional, organism-based
Staphylococcus aureus = assay: Antimicrobial activity against Staphylococcus aureus by broth microdilution method; format: functional, organism-based
Colletotrichum asianum = assay: Antimicrobial activity against Colletotrichum asianum by broth microdilution method; format: functional
Colletotrichum acutatum = assay: Antimicrobial activity against Colletotrichum acutatum by broth microdilution method; format: functional

Compound	IC50 [1] [µM]	inhibition [2]	inhibition (Influenza A virus)	Activity (Staphylococcus aureus)	MIC (Colletotrichum asianum) [µg/mL]	MIC (Colletotrichum acutatum) [µg/mL]
O=C1O[C@H]([C@@H](O)CO)C(O)=C1O [ASCORBIC ACID]	39					
CCC[C@H]1C[C@H](O)[C@@]2(OC(=O)c3c2cc(OC)c(OC)c3O)O1		inactive	inactive	inactive		
CCC[C@H]1C[C@H]2OC(=O)c3c(cc(OC)c(OC)c3O)[C@@H]2O1		inactive	inactive	inactive		
CCCCc1c(OC)cc(=O)oc1C		inactive	inactive	inactive		
COc1cc2c(c(O)c1OC)C(=O)O[C@@H]1C[C@H](CCCO)O[C@H]21		inactive	inactive	inactive		
CCCCC1=C(OC)C(=O)OC1(C)O (racemic)		inactive	inactive	inactive		
COCc1c(O)cc(C)c2c1Oc1c(C)cc(O)c(C)c1OC2=O		inactive	inactive	inactive	160 (≈ 484 µM)	310 (≈ 938 µM)
CCC(O)Cc1c(OC)cc(=O)oc1C (centres undefined)		inactive	inactive	inactive		
CCC[C@H]1C[C@H]2OC(=O)c3c(cc(OC)c(O)c3O)[C@H]2O1	38	inactive	inactive	inactive		
CC[C@H](O)[C@H]1C[C@H]2OC(=O)c3c(cc(OC)c(OC)c3O)[C@H]2O1		inactive	inactive	inactive		
C[C@@H]1C[C@@H]([C@H](O)CC2CC(=O)NC(=O)C2)C(=O)[C@@H](C)C1 [CYCLOHEXIMIDE]					80 (≈ 284 µM)	40 (≈ 142 µM)
COc1cc(=O)oc(C)c1CCC(C)O (centres undefined)		inactive	inactive	inactive		
COC(=O)CCCc1c(OC)cc(=O)oc1C		inactive	inactive	inactive		
CCCC(=O)CC[C@@H]1OC(=O)c2c1cc(OC)c(OC)c2O		inactive	inactive	inactive		
CCC[C@@H]1C[C@H]2OC(=O)c3c(cc(OC)c(OC)c3O)[C@@H]2O1		inactive	inactive	inactive		
CCC[C@@H]1C[C@H]2OC(=O)c3c(cc(O)c(OC)c3O)[C@@H]2O1		inactive	inactive	inactive		
COc1cc(=O)oc(C)c1CCCC(=O)O		inactive	inactive	inactive		
CCCCc1c(OC)cc(=O)oc1CO		inactive	inactive	inactive		
CC[C@@H](O)[C@H]1C[C@H]2OC(=O)c3c(cc(OC)c(OC)c3O)[C@H]2O1		inactive	inactive	inactive		
CCCCOCc1c(O)cc(C)c2c1Oc1c(C)cc(O)c(C)c1OC2=O		inactive	inactive	inactive	630 (≈ 1690 µM)	630 (≈ 1690 µM)
COc1cc2c(c(O)c1OC)C(=O)O[C@@H]1C[C@H](CCC(=O)O)O[C@H]21		inactive	inactive	inactive		
CCCC(=O)CC[C@H]1OC(=O)c2c1cc(O)c(OC)c2O		inactive	inactive	inactive		
COc1cc2c(c(O)c1OC)C(=O)O[C@@H]1C[C@H](C[C@@H](C)O)O[C@H]21		inactive	inactive	inactive		
CCC[C@H]1C[C@H](O)[C@]2(OC(=O)c3c2cc(OC)c(OC)c3O)O1		inactive	inactive	inactive		
